# Measured values from ChEMBL document CHEMBL5576111, “N-Sulfonylphenoxazines as neuronal calcium ion channel blockers” (RSC Med Chem, 2024).
# Assays:
# [1] = biological target: Voltage-dependent N-type calcium channel subunit alpha-1B (Homo sapiens, UniProt Q00975); assay: Inhibition of Cav2.2 in human SH-SY5Y cells assessed as inhibition of calcium influx preincubated 300 secs followed by addition of KCL/CaCl2 and measured for 300 secs in presence of Cav1 blocker nifedipine by calcium 6 dye based calcium influx assay; assay type: cell-based
# Chain of Voltage-dependent N-type calcium channel subunit alpha-1B (Q00975 whole entry): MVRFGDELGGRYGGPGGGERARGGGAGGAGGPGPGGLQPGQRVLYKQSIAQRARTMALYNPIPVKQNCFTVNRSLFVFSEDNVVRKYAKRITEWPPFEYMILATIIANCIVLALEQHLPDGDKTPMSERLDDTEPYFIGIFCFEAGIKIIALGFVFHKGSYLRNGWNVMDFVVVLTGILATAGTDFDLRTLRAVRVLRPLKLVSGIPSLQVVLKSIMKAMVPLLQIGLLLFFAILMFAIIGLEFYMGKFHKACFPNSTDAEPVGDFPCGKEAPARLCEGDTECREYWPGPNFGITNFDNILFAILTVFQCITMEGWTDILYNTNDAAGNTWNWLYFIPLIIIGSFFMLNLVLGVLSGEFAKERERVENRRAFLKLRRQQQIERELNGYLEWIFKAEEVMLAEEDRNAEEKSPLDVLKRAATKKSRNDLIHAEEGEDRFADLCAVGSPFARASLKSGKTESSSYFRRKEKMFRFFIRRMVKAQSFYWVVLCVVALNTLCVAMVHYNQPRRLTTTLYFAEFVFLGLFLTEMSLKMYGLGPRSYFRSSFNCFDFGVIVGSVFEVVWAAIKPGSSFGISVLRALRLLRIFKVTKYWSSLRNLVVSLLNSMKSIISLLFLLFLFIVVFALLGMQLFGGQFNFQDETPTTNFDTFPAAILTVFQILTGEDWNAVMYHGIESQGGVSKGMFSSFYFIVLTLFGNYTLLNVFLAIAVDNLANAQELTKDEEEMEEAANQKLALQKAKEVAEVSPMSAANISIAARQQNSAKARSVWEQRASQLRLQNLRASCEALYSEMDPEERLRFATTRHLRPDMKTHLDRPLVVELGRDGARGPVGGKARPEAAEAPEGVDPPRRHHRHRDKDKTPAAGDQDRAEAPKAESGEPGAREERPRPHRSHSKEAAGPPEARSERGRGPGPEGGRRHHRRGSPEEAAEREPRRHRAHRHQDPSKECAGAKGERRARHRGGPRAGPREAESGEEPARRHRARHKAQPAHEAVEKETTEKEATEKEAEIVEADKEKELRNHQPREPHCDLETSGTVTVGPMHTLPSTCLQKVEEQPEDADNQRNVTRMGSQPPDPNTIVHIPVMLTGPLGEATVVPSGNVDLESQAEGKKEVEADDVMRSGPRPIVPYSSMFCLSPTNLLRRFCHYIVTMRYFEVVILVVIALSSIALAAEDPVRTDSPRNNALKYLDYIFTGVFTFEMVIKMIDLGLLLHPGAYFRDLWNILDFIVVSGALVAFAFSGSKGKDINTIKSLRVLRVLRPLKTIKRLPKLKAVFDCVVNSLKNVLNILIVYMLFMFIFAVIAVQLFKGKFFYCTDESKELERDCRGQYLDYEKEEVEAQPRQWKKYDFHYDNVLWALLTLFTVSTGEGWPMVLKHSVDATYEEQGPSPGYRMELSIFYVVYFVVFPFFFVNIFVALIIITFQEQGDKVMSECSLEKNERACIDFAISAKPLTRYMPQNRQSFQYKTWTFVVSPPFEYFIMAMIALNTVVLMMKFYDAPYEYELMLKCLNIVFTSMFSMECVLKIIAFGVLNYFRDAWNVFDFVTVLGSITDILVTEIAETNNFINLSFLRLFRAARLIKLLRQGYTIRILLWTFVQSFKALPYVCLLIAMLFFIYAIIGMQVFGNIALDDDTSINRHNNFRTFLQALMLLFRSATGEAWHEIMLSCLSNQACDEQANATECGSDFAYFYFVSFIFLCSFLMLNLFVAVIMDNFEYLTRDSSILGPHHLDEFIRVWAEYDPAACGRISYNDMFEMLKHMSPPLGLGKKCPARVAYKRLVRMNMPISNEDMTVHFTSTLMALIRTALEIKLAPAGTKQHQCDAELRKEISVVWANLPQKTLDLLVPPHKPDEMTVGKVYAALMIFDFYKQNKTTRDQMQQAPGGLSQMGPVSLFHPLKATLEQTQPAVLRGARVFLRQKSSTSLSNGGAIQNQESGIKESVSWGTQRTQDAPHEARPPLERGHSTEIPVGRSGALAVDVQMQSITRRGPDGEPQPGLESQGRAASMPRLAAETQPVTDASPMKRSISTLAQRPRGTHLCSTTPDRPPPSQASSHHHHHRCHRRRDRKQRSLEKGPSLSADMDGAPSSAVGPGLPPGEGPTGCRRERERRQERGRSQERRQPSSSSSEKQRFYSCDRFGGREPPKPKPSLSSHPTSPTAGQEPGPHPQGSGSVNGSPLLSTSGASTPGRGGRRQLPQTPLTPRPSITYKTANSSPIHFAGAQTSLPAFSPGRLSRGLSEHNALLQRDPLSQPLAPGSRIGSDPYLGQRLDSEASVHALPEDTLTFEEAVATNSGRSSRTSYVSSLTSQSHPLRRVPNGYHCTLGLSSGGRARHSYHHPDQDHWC
# How it was run: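 Native Cav2.2 in SH-SY5Y neuroblastoma cells seeded at 40000/well and grown 48 h at 37 °C, 5% CO2. Calcium 6 dye loading 30 min at 37 °C in HEPES buffer pH 7.4 with 0.1% BSA and 10 µM nifedipine. Compound added for 300 s, then 90 mM KCl/5 mM CaCl2, read 300 s (ex 470-495, em 515-575 nm). Top concentration 100 µM, 3-fold dilutions, 1% DMSO; cilnidipine control; n = 3.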
# [2] = Stability in Sprague-Dawley rat plasma assessed as parent compound remaining at 150 uM measured after 24 hrs at 37 degreeC by HPLC analysis; assay type: ADME, cell-free; details: read-out: Stability
# [3] = Metabolic stability in rat liver microsomes assessed intrinsic clearance per mg protein at 1 uM measured up to 60 mins in presence of NADPH by LC/HRMS analysis; assay type: ADME, Microsome; details: 1 h
Compound,IC50 [1],"remaining at 24 h, 150 µM [2]",CLint [3]
O=S(=O)(c1ccc(NCCCN2CCOCC2)cc1)N1c2ccccc2Oc2ccccc21,20.8 µM,,
O=C(O)C(F)(F)F.O=S(=O)(c1ccc(OCCCN2CCOCC2)cc1)N1c2ccccc2Oc2ccccc21,29 µM,> 90%,239 µL/min/mg
O=S(=O)(c1ccc(NCCCn2ccnc2)cc1)N1c2ccccc2Oc2ccccc21,13.7 µM,,
CN(C)CCCOc1ccc(S(=O)(=O)N2c3ccccc3Oc3ccccc32)cc1.O=C(O)C(F)(F)F,4.3 µM,> 90%,105 µL/min/mg
COCCCOc1ccc(S(=O)(=O)N2c3ccccc3Oc3ccccc32)cc1,172 µM,,
CN(C)CCCN(C)c1ccc(S(=O)(=O)N2c3ccccc3Oc3ccccc32)cc1,18.7 µM,,
O=C(O)C(F)(F)F.O=S(=O)(c1ccc(OCCCN2CCCC2)cc1)N1c2ccccc2Oc2ccccc21,8 µM,> 90%,83 µL/min/mg
CNCCCNc1ccc(S(=O)(=O)N2c3ccccc3Oc3ccccc32)cc1,10.9 µM,,
O=S(=O)(c1ccc(NCCCN2CCCC2)cc1)N1c2ccccc2Oc2ccccc21,4.4 µM,,
CNCCCOc1ccc(S(=O)(=O)N2c3ccccc3Oc3ccccc32)cc1.O=C(O)C(F)(F)F,4.6 µM,73%,34 µL/min/mg
CN(C)CCCNc1ccc(S(=O)(=O)N2c3ccccc3Oc3ccccc32)cc1,9.1 µM,,
O=C(O)C(F)(F)F.O=S(=O)(c1ccc(OCCCn2ccnc2)cc1)N1c2ccccc2Oc2ccccc21,48.7 µM,> 90%,132 µL/min/mg
O=C(O)C(F)(F)F.O=S(=O)(c1ccc(OCCCN2CCCCC2)cc1)N1c2ccccc2Oc2ccccc21,7.6 µM,> 90%,97 µL/min/mg
O=S(=O)(c1ccc(NC2CCNCC2)cc1)N1c2ccccc2Oc2ccccc21,19.9 µM,,
O=S(=O)(c1ccc(NCCCN2CCCCC2)cc1)N1c2ccccc2Oc2ccccc21,15.2 µM,,
